Measurements from different studies.
Lines come from different studies, so protocols differ.
Observed: cell growth or viability

`CC(=O)O[C@@]12CO[C@@H]1C[C@H](O)[C@@]1(C)C(=O)[C@H](O)C3=C(C)[C@@H](OC(=O)[C@H](O)[C@@H](NC(=O)OC(C)(C)C)c4ccccc4)C[C@@](O)([C@@H](OC(=O)c4ccccc4)[C@H]21)C3(C)C` has an IC50 of 280 µg/mL (PC-12; MTT).
The IC50 of `Cc1ccc(-c2ccc(O)cc2)c(C(=C2C=CC(=O)C=C2)c2ccc(O)cc2)c1C#Cc1ccc(O)cc1` is reported as 15000 nM (MGC-803; MTT; 48 h).
For `CC1=C(O)C(=O)C=C2C1=CC=C1[C@@]2(C)CC[C@@]2(C)[C@@H]3C[C@](C)(C(=O)OCCCn4ccc5ccccc54)CC[C@]3(C)CC[C@]12C`, the IC50 was 1090 nM (MGC-803; MTT; 48 h).
The IC50 of `CC1(C)CC[C@]2(C(=O)O)CC[C@]3(C)C(=CC[C@@H]4[C@@]5(C)CC[C@H](O)C(C)(C)[C@@H]5CC[C@]43C)[C@@H]2C1` is reported as 78200 nM (ECa-109; MTT; 48 h).
`CC(=O)O[C@@]12CO[C@@H]1C[C@H](O)[C@@]1(C)C(=O)[C@H](O)C3=C(C)[C@@H](OC(=O)[C@H](O)[C@@H](NC(=O)OC(C)(C)C)c4ccccc4)C[C@@](O)([C@@H](OC(=O)c4ccccc4)[C@H]21)C3(C)C` gave an IC50 of 2.9 nM (143B; resazurin; 72 h).
`Cc1nnc(C(=O)NC(C)(C)c2nc(C(=O)NCc3ccc(F)cc3)c(O)c(=O)n2C)o1` has an IC50 of 36400 nM (COS-7; ATP luminescence).
For `CC1=C(O)C(=O)C=C2C1=CC=C1[C@@]2(C)CC[C@@]2(C)[C@@H]3C[C@](C)(C(=O)OCCCCCCCCO)CC[C@]3(C)CC[C@]12C`, the IC50 was 380 nM (MGC-803; MTT; 48 h).
`O=C(O)c1cc(O)c(O)c(O)c1` has an IC50 of greater than 100000 nM (PC-12; MTT).
`CC1=C(O)C(=O)C=C2C1=CC=C1[C@@]2(C)CC[C@@]2(C)[C@@H]3C[C@](C)(C(=O)OCCCO)CC[C@]3(C)CC[C@]12C` gave an IC50 of 290 nM (MGC-803; MTT; 48 h).
`C#C[C@@]1(O)[C@@H](COP(=O)(O)OC[C@H]2O[C@@H](n3cc(F)c(=O)[nH]c3=O)C[C@@H]2O)O[C@@H](n2ccc(N)nc2=O)[C@@H]1O` gave an IC50 of 2.2 nM (FM3A/0; MTT; 72 h).
With `COc1cc(Nc2nccc(-c3cnn4nc(OC)ccc34)n2)cc(C(F)(F)F)c1` the IC50 was 640 nM (NCI-N87; ATP luminescence).
`O=c1[nH]cc(F)c(=O)[nH]1` gave an IC50 of 39000 nM (MGC-803; MTT; 48 h).
With `CC(=O)OCCOC(=O)[C@]1(C)CC[C@]2(C)CC[C@]3(C)C4=CC=C5C(=CC(=O)C(O)=C5C)[C@]4(C)CC[C@@]3(C)[C@@H]2C1` the IC50 was 410 nM (MGC-803; MTT; 48 h).
`Cc1cnc(-c2ccc(-c3ccc(NC(=O)Nc4c(F)cc(F)cc4F)cc3F)c3c2C(=O)NC3)[nH]1` gave an IC50 of 22 nM (Kasumi 1).
`COCCCOC(=O)[C@]1(C)CC[C@]2(C)CC[C@]3(C)C4=CC=C5C(=CC(=O)C(O)=C5C)[C@]4(C)CC[C@@]3(C)[C@@H]2C1` has an IC50 of 400 nM (MGC-803; MTT; 48 h).
The IC50 of `CC[C@H](C)C(=O)O[C@H]1C[C@H](O)C=C2C=C[C@H](C)[C@H](CC[C@@H](O)C[C@@H](O)CC(=O)O)[C@H]21` is reported as greater than 200 µg/mL (SW480; SRB; 72 h).
For `N[C@@H](CC(=O)N1CCN(C(c2ccc(F)cc2)c2ccc(F)cc2)CC1)C(=O)N1Cc2ccccc2C1`, the IC50 was 40800 nM (Kasumi 1; ATP luminescence; 48 h).
The IC50 of `O=C(Nc1ccc(Cl)cc1)c1ccc([N+](=O)[O-])o1` is reported as 1120 nM (NCI-H2030; resazurin; 96 h).
`O=C(c1ccc(OCCN2CCCCC2)cc1)c1c(-c2ccc(O)cc2)sc2cc(O)ccc12` gave an IC50 of 20100 nM (COS-7; ATP luminescence).
`CCOC(=O)c1[nH]c(Br)c(-c2ccc(SC)cc2)c1Br` gave an IC50 of 626 nM (MDA-MB-435; SRB).
For `CC1=C(O)C(=O)C=C2C1=CC=C1[C@@]2(C)CC[C@@]2(C)[C@@H]3C[C@](C)(C(=O)OCCCCO)CC[C@]3(C)CC[C@]12C`, the IC50 was 270 nM (MGC-803; MTT; 48 h).
